From ChEMBL document CHEMBL4251654, “Structure-based design of human immuno- and constitutive proteasomes inhibitors” (Eur J Med Chem, 2018)
The source made the active and inactive calls. No cut-off for these calls is given here.

How the values were obtained:
[1] = target: Proteasome Macropain subunit (Homo sapiens) (UniProt P49721); experiment: Inhibition of human 20S constitutive proteasome beta-2 at 50 uM using BocLRR-AMC as substrate incubated for 15 mins measured for 45 mins by fluorescence assay relative to control
Chain of Proteasome Macropain subunit (Homo sapiens) (P49721 whole entry): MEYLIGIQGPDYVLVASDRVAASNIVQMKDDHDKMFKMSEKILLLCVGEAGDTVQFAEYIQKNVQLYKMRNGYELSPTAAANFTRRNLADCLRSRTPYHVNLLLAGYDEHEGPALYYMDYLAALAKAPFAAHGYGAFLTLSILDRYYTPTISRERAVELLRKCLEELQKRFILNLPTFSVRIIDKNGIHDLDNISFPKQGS
Summary of the method: (§1)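 Purified human 20S proteasome (cCP or iCP), 0.3 nM, preincubated 15 min with compound (0.001-50 μM) in pH 8 buffer of 20 mM Tris-HCl, 10% glycerol, 0.005% Triton X-100, 2% DMSO. Then Boc-LRR-AMC at 50 μM was added. AMC fluorescence (ex 360/em 460 nm) was followed 45 min at 37 °C. Activity is relative to an untreated control.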

[2] = target: T1, Proteasome subunit beta type-8 (Homo sapiens, UniProt P28062); experiment: Inhibition of human 20S immunoproteasome beta-5 using Suc-LLVY-AMC as substrate incubated for 15 mins measured for 45 mins by fluorescence assay
T1 sequence (P28062 whole entry): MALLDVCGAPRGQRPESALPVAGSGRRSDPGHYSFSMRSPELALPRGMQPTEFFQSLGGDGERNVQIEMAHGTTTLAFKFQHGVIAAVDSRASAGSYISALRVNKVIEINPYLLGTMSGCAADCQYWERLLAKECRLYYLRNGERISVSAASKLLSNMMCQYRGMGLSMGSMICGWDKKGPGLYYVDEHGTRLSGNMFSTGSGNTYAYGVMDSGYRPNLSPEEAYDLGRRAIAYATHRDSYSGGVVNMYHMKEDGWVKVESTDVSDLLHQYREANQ
Summary of the method: (§2)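 Human 20S cCP or iCP (0.3 nM) was exposed to compound (0.001-50 μM) for 15 min in pH 8 buffer of 20 mM Tris-HCl, 10% glycerol, 0.01% SDS, 2% DMSO. Suc-LLVY-AMC at 20 μM followed. Fluorescence (ex 360/em 460 nm) was read 45 min at 37 °C versus untreated enzyme.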

[3] = target: T2, Proteasome component C5 (Homo sapiens) (UniProt P20618); experiment: Inhibition of human 20S constitutive proteasome beta-1 at 50 uM using Z-LLE-betaNA as substrate incubated for 15 mins measured for 45 mins by fluorescence assay relative to control
T2 sequence (whole entry): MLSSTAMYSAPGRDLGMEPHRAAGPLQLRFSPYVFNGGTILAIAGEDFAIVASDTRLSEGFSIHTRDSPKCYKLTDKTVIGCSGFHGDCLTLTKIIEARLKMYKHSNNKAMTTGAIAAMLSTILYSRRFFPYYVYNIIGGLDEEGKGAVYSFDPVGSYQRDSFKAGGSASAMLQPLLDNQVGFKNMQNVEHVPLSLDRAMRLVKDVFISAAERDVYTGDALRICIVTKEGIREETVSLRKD
Summary of the method: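 Human 20S constitutive proteasome, 0.3 nM, was preincubated 15 min with compound (0.001-50 μM) in pH 8 Tris-HCl 20 mM, 10% glycerol, 0.01% SDS, 2% DMSO. Z-LLE-βNA at 50 μM was added. βNA fluorescence (ex 340/em 404 nm) was monitored 45 min at 37 °C against an untreated control.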

[4] = target: T3, Proteasome subunit beta type-8 (Homo sapiens) (UniProt P28062); experiment: Inhibition of human 20S immunoproteasome beta-5 at 50 uM using Suc-LLVY-AMC as substrate incubated for 15 mins measured for 45 mins by fluorescence assay relative to control; summary of the method: as §2
T3 sequence (whole entry): T1 sequence (P28062 whole entry)

[5] = target: T4, Proteasome Macropain subunit MB1 (Homo sapiens, UniProt P28074); experiment: Inhibition of human 20S constitutive proteasome beta-5 using Suc-LLVY-AMC as substrate incubated for 15 mins measured for 45 mins by fluorescence assay; summary of the method: as §2
T4 sequence (P28074 whole entry): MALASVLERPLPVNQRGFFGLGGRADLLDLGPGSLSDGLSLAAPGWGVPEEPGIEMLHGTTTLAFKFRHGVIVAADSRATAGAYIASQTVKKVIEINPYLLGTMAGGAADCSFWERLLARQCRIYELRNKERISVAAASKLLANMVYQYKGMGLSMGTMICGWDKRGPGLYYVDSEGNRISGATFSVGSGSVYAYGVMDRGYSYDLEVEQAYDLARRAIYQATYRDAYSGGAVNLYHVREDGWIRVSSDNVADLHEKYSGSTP

[6] = target: T5, Proteasome subunit beta type-10 (Homo sapiens) (UniProt P40306); experiment: Activation of human 20S immunoproteasome beta-2 at 50 uM using BocLRR-AMC as substrate incubated for 15 mins measured for 45 mins by fluorescence assay relative to control; summary of the method: as §1
T5 sequence (whole entry): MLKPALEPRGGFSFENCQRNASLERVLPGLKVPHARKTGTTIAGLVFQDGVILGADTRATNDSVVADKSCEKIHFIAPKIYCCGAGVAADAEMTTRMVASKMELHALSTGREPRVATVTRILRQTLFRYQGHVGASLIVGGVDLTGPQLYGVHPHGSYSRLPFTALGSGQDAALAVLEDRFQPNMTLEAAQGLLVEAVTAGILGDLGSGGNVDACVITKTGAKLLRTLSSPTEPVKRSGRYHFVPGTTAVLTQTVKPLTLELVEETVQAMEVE

[7] = target: T6, Proteasome subunit beta type-9 (Homo sapiens) (UniProt P28065); experiment: Inhibition of human 20S immunoproteasome beta-1 at 50 uM using Ac-PAL-AMC as substrate incubated for 15 mins measured for 45 mins by fluorescence assay relative to control
T6 sequence (whole entry): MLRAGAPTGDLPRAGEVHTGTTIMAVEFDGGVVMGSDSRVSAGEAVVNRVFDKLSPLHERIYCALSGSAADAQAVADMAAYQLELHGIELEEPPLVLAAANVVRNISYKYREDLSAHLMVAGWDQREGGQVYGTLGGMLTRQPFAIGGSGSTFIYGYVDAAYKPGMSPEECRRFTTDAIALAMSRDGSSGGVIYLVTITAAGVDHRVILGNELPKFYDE
Summary of the method: (§3)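 Human 20S immunoproteasome (0.3 nM) was given 15 min with compound (0.001-50 μM) in pH 8 buffer of 20 mM Tris-HCl, 10% glycerol, 0.01% SDS, 2% DMSO. Ac-PAL-AMC at 50 μM was the substrate. Fluorescence (ex 360/em 460 nm) was followed 45 min at 37 °C relative to control.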

[8] = target: T7, Proteasome Macropain subunit MB1 (Homo sapiens) (UniProt P28074); experiment: Inhibition of human 20S constitutive proteasome beta-5 at 50 uM using Suc-LLVY-AMC as substrate incubated for 15 mins measured for 45 mins by fluorescence assay relative to control; summary of the method: as §2
T7 sequence (whole entry): T4 sequence (P28074 whole entry)

PC-3 = experiment: Cytotoxicity against human PC3 cells assessed as reduction in cell viability after 48 hrs by Hoechst 33342 staining based HCS assay; assay type: functional; settings: Homo sapiens, PC-3, 48 h; read-out: EC50
Summary of the method: (§4)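 Cells were grown at 37 °C, 5% CO2 in medium with 10% FBS, 1% penicillin-streptomycin, 2 mM glutamine: DMEM for HuH7, MDA-MB-231 and fibroblasts, EMEM for Caco2, McCoy's for HCT116, RPMI for PC3 and NCI-H727. 4000 cells/well were seeded and dosed 24 h later at 0.1-25 μM final, from DMSO stocks. After 48 h they were fixed in ethanol/acetic acid and Hoechst-stained nuclei were counted by imaging. Survival is relative to DMSO. EC50 came from dose-response curves.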

MDA-MB-231 = experiment: Cytotoxicity against human MDA-MB-231 cells assessed as reduction in cell viability after 48 hrs by Hoechst 33342 staining based HCS assay; assay type: functional; settings: Homo sapiens, MDA-MB-231, 48 h; read-out: EC50; summary of the method: as §4
[9] = target: T8, Proteasome subunit beta type-9 (Homo sapiens, UniProt P28065); experiment: Inhibition of human 20S immunoproteasome beta-1 using Ac-PAL-AMC as substrate incubated for 15 mins measured for 45 mins by fluorescence assay; summary of the method: as §3
T8 sequence (P28065 whole entry): T6 sequence (whole entry)

[10] = target: T5, Proteasome subunit beta type-10 (Homo sapiens); experiment: Inhibition of human 20S immunoproteasome beta-2 at 50 uM using BocLRR-AMC as substrate incubated for 15 mins measured for 45 mins by fluorescence assay relative to control
[11] = target: T9, Proteasome subunit beta type-10 (Homo sapiens, UniProt P40306); experiment: Inhibition of human 20S immunoproteasome beta-2 using BocLRR-AMC as substrate incubated for 15 mins measured for 45 mins by fluorescence assay
T9 sequence (P40306 whole entry): T5 sequence (whole entry)

MCF7 = experiment: Cytotoxicity against human MCF7 cells assessed as reduction in cell viability after 48 hrs by Hoechst 33342 staining based HCS assay; assay type: functional; settings: Homo sapiens, MCF7, 48 h; read-out: EC50
Caco-2 = experiment: Cytotoxicity against human Caco2 cells assessed as reduction in cell viability after 48 hrs by Hoechst 33342 staining based HCS assay; assay type: functional; settings: Homo sapiens, Caco-2, 48 h; read-out: EC50; summary of the method: as §4
HCT-116 = experiment: Cytotoxicity against human HCT116 cells assessed as reduction in cell viability after 48 hrs by Hoechst 33342 staining based HCS assay; assay type: functional; settings: Homo sapiens, HCT-116, 48 h; read-out: EC50; summary of the method: as §4
NCI-H727 = experiment: Cytotoxicity against human NCI-H727 cells assessed as reduction in cell viability after 48 hrs by Hoechst 33342 staining based HCS assay; assay type: functional; settings: Homo sapiens, NCI-H727, 48 h; read-out: EC50; summary of the method: as §4
Huh-7 = experiment: Cytotoxicity against human HuH7 cells assessed as reduction in cell viability after 48 hrs by Hoechst 33342 staining based HCS assay; assay type: functional; settings: huh-7; summary of the method: as §4
Fibroblast = experiment: Cytotoxicity against human fibroblasts assessed as reduction in cell viability at 25 uM after 48 hrs by Hoechst 33342 staining based HCS assay
[12] = test system: 20S immunoproteasome β5i (Homo sapiens); experiment: Inhibition of human 20S immunoproteasome beta-5
[13] = test system: 20S proteasome β5 (Homo sapiens); experiment: Inhibition of human 20S constitutive proteasome beta-5

SMILES	inhibition [1]	IC50 [2] [µM]	inhibition [3] [%]	inhibition [4] [%]	IC50 [5] [µM]	fold change (FC) [6]	inhibition [7] [%]	inhibition [8] [%]	IC50 [9] [µM]	inhibition [10] [%]	IC50 [11] [µM]	further results
CC(C)c1ccc(CNC(=O)[C@H](C[C@]2(O)C(=O)Nc3ccccc32)NC(=O)[C@H](C)NC(=O)[C@H](Cc2ccc(OCc3ccccc3)cc2)NC(=O)OC(C)(C)C)cc1	inactive	17.1	37	> 85	10	1.3	> 85	> 85				
C[C@@H](O)[C@@H](NC(=O)c1ccc(OCc2ccccc2)cc1)C(=O)N[C@@H](C[C@]1(O)C(=O)Nc2ccccc21)C(=O)NCc1ccccc1	> 85%	0.0102	> 85	> 85	0.0071		> 85	> 85	23.8	> 85	6.6	EC50 (PC-3): 400 nM; EC50 (MDA-MB-231): 700 nM; EC50 (MCF7): 700 nM; EC50 (Caco-2): 5 µM; EC50 (HCT-116): 200 nM; EC50 (NCI-H727): 2000 nM; EC50 (Huh-7): Not Active; Activity (Fibroblast): Non-Toxic
CC(C)(C)OC(=O)NCCCC[C@H](NC(=O)[C@H](Cc1ccc(OCc2ccccc2)cc1)NC(=O)OC(C)(C)C)C(=O)N[C@@H](C[C@]1(O)C(=O)Nc2ccccc21)C(=O)NCc1ccccc1	inactive	25.1	15	> 85	22	1.3	> 85	> 85	59			
C[C@H](NC(=O)[C@H](Cc1ccc(OCc2ccccc2)cc1)NC(=O)OC(C)(C)C)C(=O)N[C@@H](C[C@@]1(O)C(=O)Nc2ccccc21)C(=O)NCc1ccccc1	inactive		> 85				> 85		10.6	> 85	34	IC50 [12]: 7.3 µM; IC50 [13]: 7 µM
